Bioassay records: PubChem BioAssay, The Scripps Research Institute Molecular Screening Center
HTR5A inv ag: counter-screen for OPRM1-OPRD1 inverse agonists: human HTR5A inverse agonism. P47898. HTR5A cell line, luminescence. inhibition, % at 9.3 µM. 340,000 tested, 0.083% active. AID 504634; in the data active = inhibition mostly above about 23%, no sharp cut-off; inactive = mostly below about 18%;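 note: 0% = cells with DMSO and 100% = no-cell wells with DMSO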
HTR5A ag ctr: counter-screen for OPRM1-OPRD1 agonists: human HTR5A agonism. 340,000 tested, 0.61% active. P47898. AID 504692. HTR5A agonist assay, luminescence, cell-based. activation, % at 9.3 µM; in the data active = activation mostly above about 9.5%, no sharp cut-off; inactive = mostly below about 7.6%;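 note: 0% = cells with vehicle only and 100% = reference agonist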
MC4R barr agon: agonists of human melanocortin 4 receptor (MC4R) beta-arrestin. U2OS MC4R beta-arrestin complementation, luminescence; percent of melanotan II response, DMSO zero. P32245. activation, % at 8.9 µM. AID 540308. 360,000 tested, 0.98% active;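 active = activation above a per-plate cutoff, the mean activation of sample wells on that plate plus 3 SD, cut at about 8% in these data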
MC4R antag cAMP: antagonists of human melanocortin 4 receptor (MC4R); MC4R-expressing cells, MTII-stimulated cAMP, LANCE TR-FRET; inhibition, % at 6.5 µM; 360,000 tested, 0.48% active; AID 540295;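 active = inhibition above its plate's cutoff, the mean of tested wells on that plate plus 3 SD, cut at about 29% in these data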;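 note: 0% = Melanotan II alone and 100% = Melanotan II plus saturating MCL0020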
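system = U2OS cells with stable human MC4R expression | also added = Melanotan II challenge after compound preincubation | dosing = one concentration, 6.5 µM nominal | incubation = compound 30 min, challenge 1 h, detection 1 h | measured by = TR-FRET with Eu-cAMP and labeled anti-cAMP, 671 nm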
MOR-DOR inv ag-1: inverse agonist of human OPRM1-OPRD1 heterodimerization. AID 504357. P35372+P41143. 340,000 tested, 0.21% active. cell-based MOR-DOR heterodimer luminescence, inverse agonism. inhibition, % at 9.3 µM; in the data active = inhibition above about 22%, passing the limit was not always enough;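 note: 0% = cells with DMSO and 100% = wells without cells with DMSO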
Target sequence (P35372 whole entry, looked up): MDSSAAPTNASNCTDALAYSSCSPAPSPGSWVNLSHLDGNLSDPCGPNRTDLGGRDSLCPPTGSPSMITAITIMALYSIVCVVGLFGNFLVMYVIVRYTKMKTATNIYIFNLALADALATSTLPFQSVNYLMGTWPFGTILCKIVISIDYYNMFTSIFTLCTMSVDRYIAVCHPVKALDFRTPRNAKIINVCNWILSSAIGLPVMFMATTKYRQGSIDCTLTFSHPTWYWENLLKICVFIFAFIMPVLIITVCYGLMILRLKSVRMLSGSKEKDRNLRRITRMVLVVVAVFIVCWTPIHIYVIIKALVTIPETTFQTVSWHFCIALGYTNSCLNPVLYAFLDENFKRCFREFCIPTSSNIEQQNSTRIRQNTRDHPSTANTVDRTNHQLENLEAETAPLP
Target sequence (P41143 whole entry, looked up): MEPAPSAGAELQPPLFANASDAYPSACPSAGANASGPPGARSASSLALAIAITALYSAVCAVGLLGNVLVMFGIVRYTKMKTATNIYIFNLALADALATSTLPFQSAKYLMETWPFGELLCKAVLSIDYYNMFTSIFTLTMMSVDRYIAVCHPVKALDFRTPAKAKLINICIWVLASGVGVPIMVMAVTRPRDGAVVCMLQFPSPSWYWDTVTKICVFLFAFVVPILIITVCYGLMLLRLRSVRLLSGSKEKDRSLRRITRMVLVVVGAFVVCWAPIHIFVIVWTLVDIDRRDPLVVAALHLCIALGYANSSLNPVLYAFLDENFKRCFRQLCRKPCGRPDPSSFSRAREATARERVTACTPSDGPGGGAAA
MOR-DOR ag: OPRM1-OPRD1 heterodimerization agonism. P35372+P41143. cells, luminescence. activation, % at 9.3 µM. 340,000 tested, 0.3% active. AID 504326; in the data active = activation above about 18%;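 note: 0% = vehicle-treated cells and 100% = reference agonist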
MOR-DOR inv conf: confirmation of human OPRM1-OPRD1 heterodimerization inverse agonists; shares compounds with MOR-DOR inv ag-1; cells expressing OPRM1/OPRD1 heterodimer, luminescence; inhibition, % at 9.3 µM; 580 tested, 20% active; AID 504900; in the data active = inhibition above about 32%;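 note: 0% = cells with DMSO and 100% = wells lacking cells with DMSO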
HTR5A inv count: counter-screen for OPRM1-OPRD1 inverse agonists: human HTR5A inverse agonism; shares compounds with MOR-DOR inv ag-1; HTR5A-expressing cells, luminescence; inhibition, % at 9.3 µM; 580 tested, under 10 active;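 note: 0% = cells with DMSO and 100% = no-cell wells with DMSO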
MOR-DOR inv ag-2: opioid heterodimer inverse agonism, HTR5A counter-screen; shares compounds with HTR5A inv ag; U2OS counter-screen cells, complementation luminescence; inhibition, % at 9.3 µM; 190 tested, under 10 active; AID 504912;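 note: 0% = cells with DMSO and 100% = wells without cells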
HTR5A inv confrm: confirmation of human HTR5A inverse agonists; 190 tested, under 10 active; inhibition, % at 9.3 µM; HTR5A-expressing cells, inverse agonism, luminescence; AID 504916; shares compounds with HTR5A inv ag;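 note: 0% = cells with DMSO and 100% = no cells with DMSO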
* = called active by the depositor; i = inactive; / = no result shown. Only some compounds are listed: those with a hit (about 2.4% of all), similar ones and a draw of the others. Unless noted, the rule behind the calls is not given here.

SMILES	HTR5A inv ag	HTR5A ag ctr	MC4R barr agon	MC4R antag cAMP	MOR-DOR inv ag-1	MOR-DOR ag	MOR-DOR inv ag-2	HTR5A inv confrm	others
COc1ccc(NC(=O)Cn2c(=O)n(CCC(=O)NCC3CCCO3)c(=O)c3cc(OC)c(OC)cc32)cc1 (stereo not drawn)	15	0	0	0	17	-3	/	/
O=C(Nc1ccncc1NC(=O)c1cccc([N+](=O)[O-])c1)c1cccc([N+](=O)[O-])c1	-2	1	-3	4	2	0	/	/
CCn1ncc(/C=N\NC(=O)Cc2ccc([N+](=O)[O-])cc2)c1C	23	2	-4	3	13	-2	/	/
O=C1/C(=C/c2ccc(N3CCCC3)cc2)NC(=S)N1C1CC1	17	-1	1	3	-22	4	/	/
Cc1ccc(CCNC(=O)C2CCN(S(=O)(=O)c3cccc4nsnc34)CC2)cc1	47*	-13	2	9	-2	0	0	1
COc1cc(/C=N/Nc2ccc(F)cc2F)cc(OC)c1O	13	-4	1	3	32*	-6	/	/	MOR-DOR inv conf=-12;HTR5A inv count=1
Cc1cc(C(=O)N/N=C/c2cc(Br)cc([N+](=O)[O-])c2O)c2ccccc2n1	11	-3	-3	-5	22*	-4	/	/	MOR-DOR inv conf=-1;HTR5A inv count=7
COc1ccc(-n2c(Cc3cccn3C)nnc2SCC(=O)NC2CCCCC2)cc1	33*	-12	0	0	14	-3	-8	0
CC(=O)c1cccc(NC(=O)CSc2n[nH]c(=O)n2C2CC2)c1	-7	2	-1	4	15	-3	/	/
CN(C)CC1CC/C(=C\c2ccc(O)cc2)C1=O (stereo not drawn)	24	-6	-4	-28	41*	-9	/	/	MOR-DOR inv conf=i;HTR5A inv count=-26
Cc1cc(C(=O)CN2C(=O)C(=O)N(CCC3=CCCCC3)C2=O)c(C)n1C	37*	-15	-3	3	14	-3	-413	-58
NNc1nc(Nc2ccccc2)nc(N2CCCCC2)n1	35*	-9	4	13	-21	4	-24	-157
COc1ccc(/C=C/C(=O)NC(=S)NNC(=O)c2c(-c3ccccc3)noc2C)cc1	49*	-12	-6	7	28	-5	-3	-1
O=C(CN(C(=O)c1csnn1)c1ccc(Cl)cc1)NCCc1ccccc1	7	-3	-2	10	3	-1	/	/
COc1ccc(CNc2ncnc3sccc23)cc1	25*	-9	0	21	-6	1	-12	-5
Cc1[nH][nH]c(=O)c1C(c1c(C)[nH][nH]c1=O)c1cn(Cc2ccc(F)cc2)c2ccccc12	15	1	-4	-1	43*	-8	/	/	MOR-DOR inv conf=2;HTR5A inv count=-3
Cc1cc(C(=O)OCC(=O)c2ccc(Cl)c([N+](=O)[O-])c2)c2cccc(C)c2n1	3	-2	-2	27	34*	-7	/	/	MOR-DOR inv conf=-40;HTR5A inv count=-9
O=C(NCCOc1ccccc1Cl)C(=O)NCCOc1ccccc1Cl	8	-5	1	-3	-14	3	/	/
CCOc1ccc(CCNC(=O)C2CSC3(C)CCC(=O)N23)cc1OCC (stereo not drawn)	-8	-4	-3	2	1	0	/	/
CC(C)CC1Nc2ncnc(N3CCN(c4ccccn4)CC3)c2N(Cc2ccc(Cl)cc2)C1=O (stereo not drawn)	40*	3	-2	9	-16	3	-27	13
CCn1c(N2CCN(C(=O)Nc3ccc(F)cc3)CC2)nc2ccccc21	-10	4	1	10	7	-1	/	/
COc1ccc(-c2nc(=S)c3c(n2Cc2cccnc2)CC(C)(C)OC3)cc1	-23	1	-1	4	33*	-7	/	/	MOR-DOR inv conf=42*;HTR5A inv count=5
CCCCCc1ccc(OCCCC[n+]2ccc(C)cc2)c(CCCCC)c1	-10	1	7	12	-14	3	/	/
Cc1cc(C(=O)NNc2ccc(F)cc2)no1	4	1	-1	2	36*	-7	/	/	MOR-DOR inv conf=i;HTR5A inv count=-11
NC(=O)c1ccc(NC(=O)CN2CCOCC2)cc1	34*	-9	1	-2	6	-1	43*	22
SMILES	HTR5A inv ag	HTR5A ag ctr	MC4R barr agon	MC4R antag cAMP	MOR-DOR inv ag-1	MOR-DOR ag	MOR-DOR inv ag-2	HTR5A inv confrm	others
COc1ccc(C(CNC(=O)CN2C(=O)NC3(CCCC3)C2=O)N(C)C)cc1 (stereo not drawn)	9	1	0	-2	8	-1	/	/
CCN(CC)CCN(C(=O)CCS(=O)(=O)c1ccccc1)c1nc2cc(C)cc(C)c2s1	3	0	2	9	0	0	/	/
Cc1cc(-c2nn(-c3ccccc3F)cc2CN2CCC(C(N)=O)CC2)c(C)s1	4	-1	-1	14	3	-1	/	/
COC(=O)c1ccccc1-c1c2ccc(=N)cc-2oc2cc(N)ccc12	35*	-10	-2	-8	27	-5	13	30
COc1ccc(Cl)cc1C(=O)NNC(=O)CSc1nnc2ccccn12	27*	-10	1	9	9	-2	-37	-2
O=c1[nH]c2cc(Cl)cc([N+](=O)[O-])c2c2ccc(Cl)cc12	/	/	-2	5	/	/	/	/
CCN(CC)CC(C)(C)C(=O)/C=C/c1ccc(/C=C/C(=O)C(C)(C)CN(CC)CC)cc1	6	-1	-1	-10	43*	-9	/	/	MOR-DOR inv conf=-2;HTR5A inv count=24
CC(=O)N1CCc2cc(Br)cc(S(=O)(=O)N3CCN(c4ccccn4)CC3)c21	46*	1	-2	-2	8	-1	-40	8
COc1ccc2[nH]c3c(c2c1)CCNC3=O	-8	-2	-1	0	18	-3	/	/
COc1ccc(/C=N\NS(=O)(=O)c2ccc(Br)cc2)cc1COc1ccccc1[N+](=O)[O-]	-22	6	2	9	-9	2	/	/
O=C(Cc1ccc(Br)cc1)OCC(=O)c1ccc[nH]1	5	-1	-2	10	4	-1	/	/
O=C(CSc1nnc(SCc2ccccc2)s1)N/N=C/c1c[nH]c2ccccc12	-26	3	1	10	-8	2	/	/
COCCNC(=O)CSc1c2c(nc3ccc(Cl)cc13)CCCC2	43*	-4	-4	23	7	-1	i	2
CC(=O)c1cn(Cc2ccccc2)c(=O)n(Cc2ccc(F)cc2)c1=O	5	-2	3	21	11	-2	/	/
